Assay results published in publication PMC7479925 (Journal of medicinal chemistry, 2012).
Where two headings read alike, the source gives them in different places.

Legend:
Tdp1 [1] = biological target: T1, Tdp1 (Homo sapiens, UniProt Q9NUW8); assay: Tdp1 gel-based assay with recombinant human Tdp1 and N14Y DNA substrate; format: biochemical; conditions: for Tdp1 inhibition (in words): highest tested concentration 333 μM
Tdp1 [2] = biological target: T1, Tdp1; assay: SPR binding to immobilized Tdp1; conditions: dilution series 0.39-50 μM
Procedure, shortened: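 Tdp1 (1 μM) was pre-bound for 20 min with 2 μM 3′-phosphate 14-mer oligo in 10 mM Na acetate pH 4.5 to shield active-site amines, then amine-coupled to a CM5 chip (~6000 RU), with a Tdp1-free reference surface. Test compound was injected at 30 μL/min, 25 °C, in 50 mM Tris/HCl pH 7.5, 80 mM KCl, 5% DMSO. Referencing used buffer cycles and a DMSO calibration; NaCl/DMSO regeneration.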

[3] = system: N14Y oligomer (biotin-[…]-Tyr); assay: SPR binding to immobilized tyrosyl-labeled oligonucleotide; conditions: dilution series 0.39-50 μM

T1 sequence (Q9NUW8 whole entry): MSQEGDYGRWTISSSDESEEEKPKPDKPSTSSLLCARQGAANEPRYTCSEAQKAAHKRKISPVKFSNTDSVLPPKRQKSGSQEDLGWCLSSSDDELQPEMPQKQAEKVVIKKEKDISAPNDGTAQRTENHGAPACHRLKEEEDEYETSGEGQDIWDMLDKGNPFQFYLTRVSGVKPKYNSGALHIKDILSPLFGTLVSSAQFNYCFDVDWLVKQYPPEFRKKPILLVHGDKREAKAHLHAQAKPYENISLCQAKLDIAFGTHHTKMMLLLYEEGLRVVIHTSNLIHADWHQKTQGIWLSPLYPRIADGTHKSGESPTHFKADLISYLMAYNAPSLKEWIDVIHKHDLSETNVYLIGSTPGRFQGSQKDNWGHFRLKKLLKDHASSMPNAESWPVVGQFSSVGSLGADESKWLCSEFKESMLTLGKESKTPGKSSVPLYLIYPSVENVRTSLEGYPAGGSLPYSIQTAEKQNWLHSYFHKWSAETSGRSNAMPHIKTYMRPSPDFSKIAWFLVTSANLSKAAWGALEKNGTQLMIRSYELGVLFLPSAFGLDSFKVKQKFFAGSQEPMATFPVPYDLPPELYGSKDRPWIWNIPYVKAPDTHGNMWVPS

Compound	Tdp1 inhibition (in words) (Tdp1 [1])	IC50 (Tdp1 [1])	other results
O=C1NC(=S)/C(=C/c2ccc(P(=O)(O)O)cc2)S1 [Compound 74, (Z)-(4-((2-Oxo-4-thioxothiazolidin-5-ylidene)methyl)phenyl)-phosphonic Acid]	–	–	fold improvement in potency over 44 (Tdp1 [1]; Tdp1 IC50 vs compound 44): 7.3 fold
N#C/C(=C\c1ccc(O)c(O)c1)C(=O)NCc1ccccc1 [Compound 6]	completely inactive	–	–
N#CC(C#N)=Cc1cc(O)c(O)c(O)c1 [Compound 7]	completely inactive	–	–
O=C1NC(=O)/C(=C/c2ccc(O)c(O)c2)S1 [Compound 39, (Z)-5-(3,4-Dihydroxybenzylidene)thiazolidine-2,4-dione]	–	111 to 333 µM	–
N#C/C(=C\c1ccc(O)c(O)c1)C(=O)O [Compound 4]	completely inactive	–	–
O=C1NC(=S)/C(=C/c2ccc(O)c(O)c2O)S1 [Compound 50, (Z)-4-Thioxo-5-(2,3,4-trihydroxybenzylidene)thiazolidin-2-one]	–	–	binding to Tdp1 (SPR) (Tdp1 [2]): concentration-dependent binding; binding to N14Y oligomer (SPR) [3]: No binding
O=C1/C(=C/c2ccc3[nH]ccc3c2)NC(=S)N1c1ccccc1 [Compound 34, (Z)-5-((1H-Indol-5-yl)methylene)-3-phenyl-2-thioxoimidazolidin-4-one]	–	111 to 333 µM	–
O=C1NC(=S)N(Cc2ccccc2)/C1=C\c1ccc(F)cc1 [Compound 37, (Z)-1-Benzyl-5-(4-fluorobenzylidene)-2-thioxoimidazolidin-4-one]	–	111 to 333 µM	–
N#C/C(=C\c1ccc(O)c(O)c1)C(N)=O [Compound 5]	completely inactive	–	–
(Z)-5-(2-Bromobenzylidene)-4-thioxothiazolidin-2-one [Compound 62]	–	–	IC50 (Tdp1 [1]; read-out: Tdp1 IC50, recombinant human Tdp1, gel-based assay): 30 ± 12 µM
